Laboratory results as given in ChEMBL document CHEMBL5537160, “Design, Synthesis, Pharmacology, and In Silico Studies of (1S,2S,3S)-2-((S)-Amino(carboxy)methyl)-3-(carboxymethyl)cyclopropane-1-carboxylic Acid (LBG30300): A Picomolar Potency Subtype-Selective mGlu2 Receptor Agonist” (J Med Chem, 2024).
pEC50: −log10 of the molar value. Activity calls are given as the source filed them. No cut-off for these calls is given here.

How the values were obtained:
[1] = biological target: Metabotropic glutamate receptor 6 (Rattus norvegicus) (UniProt P35349); experiment: Antagonist activity at rat mGlu6 transfected in HEK293 cells co-transfected with chimeric Gqi9 incubated for 30 mins by IP-one HTRF assay; format: functional, cell-based
In short: (§1)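 Rat group II/III receptor co-electroporated into HEK293 with chimeric Gqi9 and EAAC1 transporter, serum-free medium ≥2 h pre-assay. At 24 h post-transfection, Krebs wash, then 30 min compound exposure with 50 mM LiCl. IP1 accumulation quantified by HTRF kit, at least duplicate runs, mean of 2–5 experiments.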

[2] = biological target: Metabotropic glutamate receptor 4 (Rattus norvegicus) (UniProt P31423); experiment: Antagonist activity at rat mGlu4 transfected in HEK293 cells co-transfected with chimeric Gqi9 incubated for 30 mins by IP-one HTRF assay; format: functional, cell-based; in short: as §1
[3] = biological target: Metabotropic glutamate receptor 5 (Rattus norvegicus) (UniProt P31424); experiment: Antagonist activity at rat mGlu5 transfected in HEK293 cells by IP-one HTRF assay; format: functional, cell-based
In short: (§2)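 HEK293 cells transiently electroporated with rat receptor plasmid plus EAAC1 Glu transporter, plated 150 000 cells/well on polyornithine, serum-free Glutamax DMEM ≥2 h before assay. At 24 h, washed in Krebs buffer and stimulated 30 min with compound in 50 mM LiCl. IP1 read by HTRF, at least duplicates, EC50 from 2–5 experiments.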

[4] = biological target: T1, Metabotropic glutamate receptor 3 (Rattus norvegicus, UniProt P31422); experiment: Agonist activity at rat mGlu3 transfected in HEK293 cells co-transfected with chimeric Gqi9 incubated for 30 mins by IP-one HTRF assay; format: functional, cell-based
[5] = biological target: T2, Metabotropic glutamate receptor 2 (Rattus norvegicus, UniProt P31421); experiment: Agonist activity at rat mGlu2 transfected in HEK293 cells co-transfected with chimeric Gqi9 incubated for 30 mins by IP-one HTRF assay; format: functional, cell-based; conditions: for pEC50: read-out: EC50; in short: as §1
[6] = biological target: Metabotropic glutamate receptor 3 (Rattus norvegicus) (UniProt P31422); experiment: Antagonist activity at rat mGlu3 transfected in HEK293 cells co-transfected with chimeric Gqi9 incubated for 30 mins by IP-one HTRF assay; format: functional, cell-based
[7] = biological target: Metabotropic glutamate receptor 8 (Rattus norvegicus) (UniProt P70579); experiment: Antagonist activity at rat mGlu8 transfected in HEK293 cells co-transfected with chimeric Gqi9 incubated for 30 mins by IP-one HTRF assay; format: functional, cell-based; in short: as §1
[8] = biological target: Metabotropic glutamate receptor 7 (Rattus norvegicus) (UniProt P35400); experiment: Antagonist activity at rat mGlu7 transfected in HEK293 cells co-transfected with chimeric Gqi9 incubated for 30 mins by IP-one HTRF assay; format: functional, cell-based; in short: as §1
[9] = biological target: Metabotropic glutamate receptor 1 (Rattus norvegicus) (UniProt P23385); experiment: Antagonist activity at rat mGlu1 transfected in HEK293 cells by IP-one HTRF assay; format: functional, cell-based; in short: as §2
[10] = biological target: Metabotropic glutamate receptor 2 (Rattus norvegicus) (UniProt P31421); experiment: Antagonist activity at rat mGlu2 transfected in HEK293 cells co-transfected with chimeric Gqi9 incubated for 30 mins by IP-one HTRF assay; format: functional, cell-based
[11] = biological target: T1, Metabotropic glutamate receptor 3; experiment: Agonist activity at rat mGlu3; format: functional
[12] = biological target: T2, Metabotropic glutamate receptor 2; experiment: Agonist activity at rat mGlu2; format: functional
[13] = biological target: Metabotropic glutamate receptor 5 (Rattus norvegicus, UniProt P31424); experiment: Agonist activity at rat mGlu5 transfected in HEK293 cells by IP-one HTRF assay; format: functional, cell-based; conditions: for pEC50: read-out: EC50
In short: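 HEK293 cells transiently electroporated with rat receptor plasmid plus the high-affinity Glu transporter EAAC1. Cells were grown in DMEM with 10% FBS and seeded on polyornithine-coated wells at 150 000 cells/well. Medium was switched to serum-free Glutamax DMEM ≥2 h before assay. At 24 h cells were washed in Krebs buffer and stimulated 30 min with agonist plus 50 mM LiCl. IP1 read by IP-One HTRF; ≥ duplicates.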

[14] = biological target: T1, Metabotropic glutamate receptor 3; experiment: Agonist activity at rat mGlu3 transfected in HEK293 cells assessed as inositol phosphate accumulation; format: functional, cell-based
[15] = biological target: Metabotropic glutamate receptor 4 (Rattus norvegicus, UniProt P31423); experiment: Agonist activity at rat mGlu4 transfected in HEK293 cells co-transfected with chimeric Gqi9 incubated for 30 mins by IP-one HTRF assay; format: functional, cell-based; conditions: for pEC50: read-out: EC50; in short: as §1
[16] = biological target: Metabotropic glutamate receptor 8 (Rattus norvegicus, UniProt P70579); experiment: Agonist activity at rat mGlu8 transfected in HEK293 cells co-transfected with chimeric Gqi9 incubated for 30 mins by IP-one HTRF assay; format: functional, cell-based; conditions: for pEC50: read-out: EC50; for EC50: read-out: pEC50 (converted); in short: as §1
[17] = biological target: Metabotropic glutamate receptor 6 (Rattus norvegicus, UniProt P35349); experiment: Agonist activity at rat mGlu6 transfected in HEK293 cells co-transfected with chimeric Gqi9 incubated for 30 mins by IP-one HTRF assay; format: functional, cell-based; conditions: for pEC50: read-out: EC50; for EC50: read-out: pEC50 (converted); in short: as §1
[18] = biological target: Metabotropic glutamate receptor 7 (Rattus norvegicus, UniProt P35400); experiment: Agonist activity at rat mGlu7 transfected in HEK293 cells co-transfected with chimeric Gqi9 incubated for 30 mins by IP-one HTRF assay; format: functional, cell-based; in short: as §1
[19] = biological target: Metabotropic glutamate receptor 1 (Rattus norvegicus, UniProt P23385); experiment: Agonist activity at rat mGlu1 transfected in HEK293 cells by IP-one HTRF assay; format: functional, cell-based; in short: as §2
[20] = biological target: T1, Metabotropic glutamate receptor 3; experiment: Agonist activity at SNAP tagged rat mGlu3 transfected HEK293 cells preincubated with antagonist LY-341495 followed by compound addition by TR-FRET assay; format: functional, cell-based
[21] = Cmax in CSF of C57BL/6 mouse at 100 mg/kg, po by LC-MS/MS analysis; format: ADME, organism-based, Cerebrospinal fluid
[22] = Half life in C57BL/6 mouse plasma at 100 mg/kg, po by LC-MS/MS analysis; format: ADME, organism-based
[23] = Cmax in C57BL/6 mouse plasma at 100 mg/kg, po by LC-MS/MS analysis; format: ADME, organism-based
[24] = Half life in C57BL/6 mouse brain at 100 mg/kg, po by LC-MS/MS analysis; format: ADME, organism-based
[25] = Cmax in C57BL/6 mouse brain at 100 mg/kg, po by LC-MS/MS analysis; format: ADME, organism-based
[26] = biological target: Metabotropic glutamate receptor 7 (Rattus norvegicus) (UniProt P35400); experiment: Agonist activity at rat mGlu7 transfected in HEK293 cells co-transfected with chimeric Gqi9 at 3000 uM incubated for 30 mins by IP-one HTRF assay relative to control; format: functional, cell-based; conditions: filed as agonist
In short: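 Rat receptor was co-electroporated into HEK293 cells with chimeric Gqi9, for phospholipase C coupling, and with the EAAC1 Glu transporter. Cells were seeded on polyornithine at 150 000 cells/well and moved to serum-free Glutamax DMEM ≥2 h before assay. At 24 h cells were washed in Krebs buffer and given compound at 3000 μM with 50 mM LiCl for 30 min. IP1 measured by HTRF kit; response expressed as % of control; ≥ duplicates.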

[27] = biological target: T2, Metabotropic glutamate receptor 2; experiment: Agonist activity at SNAP tagged rat mGlu2 transfected HEK293 cells by TR-FRET assay; format: functional, cell-based; conditions: for pEC50: read-out: EC50
Rattus norvegicus [28] = organism: Rattus norvegicus; experiment: Selectivity ratio of EC50 for SNAP tagged rat mGlu3 to EC50 for SNAP tagged rat mGlu2
In short: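 Ratio of EC50 at SNAP-tagged rat mGlu3 to mGlu2, both measured by TR-FRET conformational assay in HEK293 after LY341495 preincubation and washing; Lumi4-Tb/Green labeling, 337 nm excitation, 620/520 nm emission.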

[29] = Unbound brain to plasma concentration ratio in C57BL/6 mouse at 10 mg/kg, iv […] by LC-MS/MS analysis; format: ADME, organism-based; conditions: read-out: K(p,uu,brain)
[30] = Cmax in C57BL/6 mouse brain at 10 mg/kg, iv measured after 4 hrs by LC-MS/MS analysis; format: ADME, organism-based
In short: (§3)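 Mice given a single 10 mg/kg IV dose; plasma and brain concentrations sampled at 0.25, 1.0 and 4.0 h, means ± error per timepoint.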

[31] = Cmax in C57BL/6 mouse plasma at 10 mg/kg, iv measured after 4 hrs by LC-MS/MS analysis; format: ADME, organism-based; in short: as §3
[32] = Cmax in C57BL/6 mouse plasma at 10 mg/kg, iv measured after 1 hr by LC-MS/MS analysis; format: ADME, organism-based; in short: as §3
Rattus norvegicus [33] = organism: Rattus norvegicus; experiment: Selectivity ratio of EC50 for rat mGlu3 to EC50 for rat Glu2
[34] = Cmax in C57BL/6 mouse brain at 10 mg/kg, iv measured after 0.25 hrs by LC-MS/MS analysis; format: ADME, organism-based; in short: as §3
[35] = biological target: T2, Metabotropic glutamate receptor 2; experiment: Agonist activity at SNAP tagged rat mGlu2 transfected HEK293 cells preincubated with antagonist LY-341495 followed by compound addition by TR-FRET assay; format: functional, cell-based
[36] = Cmax in C57BL/6 mouse plasma at 10 mg/kg, iv measured after 0.25 hrs by LC-MS/MS analysis; format: ADME, organism-based; in short: as §3
[37] = Half life in C57BL/6 mouse plasma at 10 mg/kg, iv by LC-MS/MS analysis; format: ADME, organism-based; in short: as §3
[38] = Cmax in C57BL/6 mouse brain at 10 mg/kg, iv measured after 1 hrs by LC-MS/MS analysis; format: ADME, organism-based; in short: as §3

Sequence of Metabotropic glutamate receptor 7 (Rattus norvegicus) (P35400 whole entry): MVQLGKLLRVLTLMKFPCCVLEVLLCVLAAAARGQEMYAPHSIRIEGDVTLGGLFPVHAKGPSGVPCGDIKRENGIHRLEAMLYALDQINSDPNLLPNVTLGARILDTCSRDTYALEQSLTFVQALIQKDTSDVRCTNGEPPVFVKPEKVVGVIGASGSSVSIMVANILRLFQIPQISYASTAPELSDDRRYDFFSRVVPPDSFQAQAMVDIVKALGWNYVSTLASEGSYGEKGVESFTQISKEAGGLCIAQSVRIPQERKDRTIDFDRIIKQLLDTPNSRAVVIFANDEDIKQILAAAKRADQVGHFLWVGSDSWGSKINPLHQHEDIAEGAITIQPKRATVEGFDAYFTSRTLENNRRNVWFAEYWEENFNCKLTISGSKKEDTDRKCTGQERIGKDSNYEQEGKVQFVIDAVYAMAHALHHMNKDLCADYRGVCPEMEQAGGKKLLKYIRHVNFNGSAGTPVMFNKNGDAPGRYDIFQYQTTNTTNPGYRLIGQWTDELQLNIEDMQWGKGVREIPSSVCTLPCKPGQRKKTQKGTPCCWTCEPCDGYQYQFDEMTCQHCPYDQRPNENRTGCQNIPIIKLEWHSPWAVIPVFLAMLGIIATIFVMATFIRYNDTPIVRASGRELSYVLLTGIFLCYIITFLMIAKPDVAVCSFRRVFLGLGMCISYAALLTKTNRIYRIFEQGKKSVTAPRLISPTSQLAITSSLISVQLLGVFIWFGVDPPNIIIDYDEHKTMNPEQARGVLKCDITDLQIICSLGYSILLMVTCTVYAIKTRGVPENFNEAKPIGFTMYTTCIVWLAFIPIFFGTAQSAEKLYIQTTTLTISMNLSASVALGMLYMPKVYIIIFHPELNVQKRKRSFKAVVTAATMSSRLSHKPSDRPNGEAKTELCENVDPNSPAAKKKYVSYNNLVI
Sequence of Metabotropic glutamate receptor 3 (Rattus norvegicus) (P31422 23-879 limits assumed): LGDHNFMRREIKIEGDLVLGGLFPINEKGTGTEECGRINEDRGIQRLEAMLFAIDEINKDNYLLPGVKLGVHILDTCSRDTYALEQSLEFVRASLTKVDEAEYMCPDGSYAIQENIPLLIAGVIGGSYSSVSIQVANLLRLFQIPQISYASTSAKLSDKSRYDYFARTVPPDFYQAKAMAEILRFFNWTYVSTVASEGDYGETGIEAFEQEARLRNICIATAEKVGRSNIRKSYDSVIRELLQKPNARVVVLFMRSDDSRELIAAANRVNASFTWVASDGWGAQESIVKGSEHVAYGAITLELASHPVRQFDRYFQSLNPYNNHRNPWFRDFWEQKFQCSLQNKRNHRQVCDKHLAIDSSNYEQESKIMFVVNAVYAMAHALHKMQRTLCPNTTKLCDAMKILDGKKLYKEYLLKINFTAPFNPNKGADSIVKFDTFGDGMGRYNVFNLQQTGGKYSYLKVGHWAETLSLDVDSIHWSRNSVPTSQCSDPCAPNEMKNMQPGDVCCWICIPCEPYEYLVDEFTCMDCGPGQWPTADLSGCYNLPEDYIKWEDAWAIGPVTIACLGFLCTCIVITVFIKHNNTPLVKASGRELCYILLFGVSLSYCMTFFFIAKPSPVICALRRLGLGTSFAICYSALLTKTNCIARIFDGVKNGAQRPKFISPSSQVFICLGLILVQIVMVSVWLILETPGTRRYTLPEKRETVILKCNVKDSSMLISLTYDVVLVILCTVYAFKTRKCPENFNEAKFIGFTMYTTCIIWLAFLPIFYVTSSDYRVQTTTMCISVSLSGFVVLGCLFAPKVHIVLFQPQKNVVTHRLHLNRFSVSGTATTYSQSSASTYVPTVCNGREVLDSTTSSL
Sequence of Metabotropic glutamate receptor 1 (Rattus norvegicus) (P23385 19-1199 limits assumed): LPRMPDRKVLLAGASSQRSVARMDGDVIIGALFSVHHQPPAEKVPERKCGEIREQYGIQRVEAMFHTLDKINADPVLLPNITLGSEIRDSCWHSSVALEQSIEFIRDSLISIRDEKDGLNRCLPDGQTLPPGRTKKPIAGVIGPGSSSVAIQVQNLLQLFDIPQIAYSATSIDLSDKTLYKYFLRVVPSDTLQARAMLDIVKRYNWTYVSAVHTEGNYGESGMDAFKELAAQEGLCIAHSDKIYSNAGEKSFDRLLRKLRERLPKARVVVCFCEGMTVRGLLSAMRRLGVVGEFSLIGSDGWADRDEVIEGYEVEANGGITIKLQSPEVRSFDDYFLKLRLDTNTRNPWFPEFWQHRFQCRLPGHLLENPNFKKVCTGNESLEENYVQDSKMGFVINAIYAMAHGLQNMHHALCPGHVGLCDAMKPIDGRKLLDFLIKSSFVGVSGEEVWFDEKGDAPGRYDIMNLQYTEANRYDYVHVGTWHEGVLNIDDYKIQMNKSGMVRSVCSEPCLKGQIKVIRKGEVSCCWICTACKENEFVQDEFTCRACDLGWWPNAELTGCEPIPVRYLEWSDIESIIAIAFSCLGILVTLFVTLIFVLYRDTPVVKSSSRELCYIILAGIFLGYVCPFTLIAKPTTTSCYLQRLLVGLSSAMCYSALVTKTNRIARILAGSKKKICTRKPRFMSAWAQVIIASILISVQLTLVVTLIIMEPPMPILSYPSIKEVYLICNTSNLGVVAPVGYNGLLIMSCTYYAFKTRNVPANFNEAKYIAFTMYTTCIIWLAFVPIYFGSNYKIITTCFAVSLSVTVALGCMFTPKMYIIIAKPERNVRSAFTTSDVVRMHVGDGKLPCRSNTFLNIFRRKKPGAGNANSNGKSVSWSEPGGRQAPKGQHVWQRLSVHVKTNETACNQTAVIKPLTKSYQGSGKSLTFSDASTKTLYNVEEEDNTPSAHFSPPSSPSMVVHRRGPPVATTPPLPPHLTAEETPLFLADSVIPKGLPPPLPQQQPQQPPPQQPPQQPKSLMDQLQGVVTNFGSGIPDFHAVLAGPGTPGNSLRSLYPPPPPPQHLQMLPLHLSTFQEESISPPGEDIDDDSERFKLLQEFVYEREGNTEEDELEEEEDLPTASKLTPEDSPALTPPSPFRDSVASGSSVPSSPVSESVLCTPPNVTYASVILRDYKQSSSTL
Sequence of Metabotropic glutamate receptor 5 (P31424 whole entry): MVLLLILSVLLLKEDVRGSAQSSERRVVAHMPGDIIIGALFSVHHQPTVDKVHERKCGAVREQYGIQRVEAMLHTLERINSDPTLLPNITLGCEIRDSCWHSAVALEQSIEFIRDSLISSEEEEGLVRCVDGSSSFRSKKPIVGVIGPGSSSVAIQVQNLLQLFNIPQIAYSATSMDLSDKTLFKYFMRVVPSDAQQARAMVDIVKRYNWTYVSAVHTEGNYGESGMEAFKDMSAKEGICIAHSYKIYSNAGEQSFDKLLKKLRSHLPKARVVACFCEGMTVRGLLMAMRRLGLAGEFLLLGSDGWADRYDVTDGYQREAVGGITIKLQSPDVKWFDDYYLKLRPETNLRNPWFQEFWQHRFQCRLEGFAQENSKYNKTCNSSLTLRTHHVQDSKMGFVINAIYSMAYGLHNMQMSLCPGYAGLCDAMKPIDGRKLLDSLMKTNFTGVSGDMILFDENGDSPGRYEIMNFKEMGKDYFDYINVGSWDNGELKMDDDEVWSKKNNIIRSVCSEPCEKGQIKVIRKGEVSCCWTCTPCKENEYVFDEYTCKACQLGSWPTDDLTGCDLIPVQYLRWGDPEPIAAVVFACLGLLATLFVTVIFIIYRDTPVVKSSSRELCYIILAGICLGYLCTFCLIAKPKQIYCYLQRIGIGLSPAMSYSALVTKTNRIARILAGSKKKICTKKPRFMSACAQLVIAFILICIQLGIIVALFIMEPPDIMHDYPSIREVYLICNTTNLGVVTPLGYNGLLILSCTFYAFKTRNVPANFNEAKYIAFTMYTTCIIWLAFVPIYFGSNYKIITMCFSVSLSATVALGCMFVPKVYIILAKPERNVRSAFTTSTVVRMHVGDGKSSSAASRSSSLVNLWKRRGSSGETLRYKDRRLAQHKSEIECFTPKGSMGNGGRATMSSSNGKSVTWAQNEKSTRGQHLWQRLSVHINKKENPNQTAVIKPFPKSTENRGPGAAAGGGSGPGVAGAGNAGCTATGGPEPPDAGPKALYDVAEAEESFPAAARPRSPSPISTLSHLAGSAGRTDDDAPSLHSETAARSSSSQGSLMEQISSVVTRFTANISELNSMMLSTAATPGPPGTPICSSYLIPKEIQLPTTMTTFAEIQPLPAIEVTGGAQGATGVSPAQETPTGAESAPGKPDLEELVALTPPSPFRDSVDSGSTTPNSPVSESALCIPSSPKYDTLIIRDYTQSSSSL
T2 sequence (P31421 whole entry): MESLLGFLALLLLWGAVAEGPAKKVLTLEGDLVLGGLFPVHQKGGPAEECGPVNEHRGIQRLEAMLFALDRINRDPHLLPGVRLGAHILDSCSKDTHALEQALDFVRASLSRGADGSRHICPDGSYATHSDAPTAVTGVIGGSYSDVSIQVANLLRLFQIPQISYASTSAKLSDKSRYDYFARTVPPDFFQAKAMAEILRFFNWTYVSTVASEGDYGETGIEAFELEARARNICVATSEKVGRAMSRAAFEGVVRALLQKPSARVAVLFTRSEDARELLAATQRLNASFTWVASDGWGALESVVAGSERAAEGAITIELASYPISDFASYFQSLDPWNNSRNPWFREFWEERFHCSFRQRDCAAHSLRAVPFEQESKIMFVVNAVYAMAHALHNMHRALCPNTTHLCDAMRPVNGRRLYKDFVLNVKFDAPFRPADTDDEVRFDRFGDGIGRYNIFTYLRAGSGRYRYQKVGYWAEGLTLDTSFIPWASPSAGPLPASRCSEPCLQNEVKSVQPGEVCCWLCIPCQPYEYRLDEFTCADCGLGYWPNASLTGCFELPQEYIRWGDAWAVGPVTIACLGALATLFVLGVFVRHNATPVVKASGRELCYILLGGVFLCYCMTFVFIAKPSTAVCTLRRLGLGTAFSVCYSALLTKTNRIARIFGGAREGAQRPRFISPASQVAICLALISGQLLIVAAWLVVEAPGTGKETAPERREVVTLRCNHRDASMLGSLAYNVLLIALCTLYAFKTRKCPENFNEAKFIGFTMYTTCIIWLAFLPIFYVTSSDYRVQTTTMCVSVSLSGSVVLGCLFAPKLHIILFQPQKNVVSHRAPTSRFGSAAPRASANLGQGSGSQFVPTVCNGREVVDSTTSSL
Sequence of Metabotropic glutamate receptor 7 (P35400 whole entry): as the sequence (P35400 whole entry) above

N[C@@]1(C(=O)O)CO[C@H]2[C@H](C(=O)O)[C@H]21 [LY-379268]
Activity [1]: inactive
Activity [2]: inactive
Activity [3]: inactive
pEC50 [4]: 8.00
pEC50 [5]: 9.00
Activity [6]: inactive
Activity [7]: inactive
Activity [8]: inactive
Activity [9]: inactive
Activity [10]: inactive

N[C@H](C(=O)O)[C@H]1[C@@H](CO)[C@@H]1C(=O)O
pEC50 [11]: 8.15
pEC50 [12]: 8.40

N[C@@H](Cn1oc(=O)[nH]c1=O)C(=O)O [QUISQUALATE]
Activity [1]: inactive
Activity [2]: inactive
pEC50 [13]: 7.57
EC50 ([13]; read-out: pEC50 (converted)): 40.7 nM
Activity [3]: inactive
Activity [6]: inactive
Activity [7]: inactive
Activity [8]: inactive
Activity [9]: inactive
Activity [10]: inactive

N[C@H](C(=O)O)C1[C@@H](C(=O)O)[C@@H]1C(=O)O (some centres undefined)
pEC50 [14]: 7.05

C[C@@]1(C(=O)O)C[C@H]1[C@H](N)C(=O)O
Activity [1]: inactive
Activity [2]: inactive
pEC50 [13]: 4.92
Activity [3]: inactive
pEC50 [15]: < 4.52
pEC50 [4]: 5.73
Activity [6]: inactive
Activity [7]: inactive
pEC50 [16]: < 4.52
Activity [8]: inactive
Activity [9]: inactive
pEC50 [17]: 5.60
pEC50 [18]: < 4.52
Activity [10]: inactive
pEC50 [19]: 5.26

N[C@@]1(C(=O)O)CC[C@H]2[C@H](C(=O)O)[C@H]21
pEC50 [20]: 5.32
Cmax [21]: 14 ng/g
half-life [22]: 6.8 h
Cmax [23]: 2120 ng/mL
half-life [24]: 69 h
pEC50 [11]: 7.57
Cmax [25]: 76 ng/g

N[C@@H](CCP(=O)(O)O)C(=O)O
Activity [1]: inactive
Activity [2]: inactive
Activity [3]: inactive
pEC50 [15]: 6.74
Activity [6]: inactive
Activity [7]: inactive
Activity [26]: 100%
pEC50 [16]: 6.54
EC50 [16]: 174 nM
Activity [8]: inactive
Activity [9]: inactive
EC50 [17]: 2290 nM
Activity [10]: inactive

COc1cccc(C(=O)N[C@H]2C[C@@](N)(C(=O)O)[C@@H]3[C@@H](C(=O)O)[C@@H]32)c1
pEC50 [20]: 7.49
pEC50 [27]: 5.55

Cl.N[C@H](C(=O)O)[C@H]1[C@H](CC(=O)O)[C@@H]1C(=O)O
Activity [1]: inactive
Activity [2]: inactive
pEC50 [13]: < 4.52
Ratio EC50 (Rattus norvegicus [28]): 513
Activity [3]: inactive
Kp uu [29]: 0.02
pEC50 [20]: 4.94
Cmax [30]: 68 ng/g
pEC50 [15]: 6.96
EC50 ([15]; read-out: pEC50 (converted)): 35.5 nM
pEC50 [4]: 6.43
pEC50 [5]: 9.00
EC50 ([5]; read-out: pEC50 (converted)): 0.575 nM
Activity [6]: inactive
Activity [7]: inactive
Cmax [31]: 50 ng/mL
Cmax [32]: 583 ng/mL
Ratio EC50 (Rattus norvegicus [33]): 620
pEC50 [27]: 7.89
EC50 ([27]; read-out: pEC50 (converted)): 22.4 nM
pEC50 [16]: 7.01
EC50 [16]: 35.5 nM
Activity [8]: inactive
Activity [9]: inactive
Cmax [34]: 86 ng/g
pEC50 [35]: 7.66
Cmax [36]: 5360 ng/mL
pEC50 [17]: 6.55
EC50 [17]: 245 nM
pEC50 [18]: < 4.52
half-life [37]: 0.5 h
Activity [10]: inactive
Cmax [38]: 75 ng/g
pEC50 [19]: < 4.52
